# Assay results pooled from the literature.
# Compare with care: the assays were run in different laboratories.
# Cell line: NCI-H460
# Observed: cell growth or viability
Structure (SMILES),assay,conditions,quantity,result
N.N.[Cl][Pt][Cl],,,IC50,19 µM
COc1cc([C@@H]2c3cc4c(cc3[C@H](O)[C@H]3COC(=O)[C@H]23)OCO4)cc(OC)c1OC,MTT,72 h,EC50,0.0002 µM
N.N.[Cl][Pt][Cl],MTT,72 h,IC50,3 µM
N.N.[Cl][Pt][Cl],,24 h,IC50,50.5 µM
CN1C[C@H](C(=O)N[C@]2(C)O[C@@]3(O)[C@@H]4CCCN4C(=O)[C@H](Cc4ccccc4)N3C2=O)C=C2c3cccc4[nH]cc(c34)C[C@H]21,MTT,72 h,EC50,~25 µM
C=C(C)[C@@H]1CC[C@]2(CO)CC[C@]3(C)[C@H](CC[C@@H]4[C@@]5(C)CC[C@H](O)C(C)(C)[C@@H]5CC[C@]43C)[C@@H]12,,48 h,IC50,11.5 µM
Cc1cccc(-n2ncc(Cl)c(Cl)c2=O)c1,resazurin,96 h,IC50,1.5 µM
C1COCCN1.COc1ccc(/C=C\c2cc(I)c(OC)c(I)c2)cc1OP(=O)(O)O,SRB,48 h,GI50,0.033 µg/mL
